Measurements taken from the EternaBench riboswitch data.

Test system: MS2 coat protein
Assay: apparent Kd, MS2 coat protein; higher = weaker binding; RNA-MaP array; FMN 200 µM where present
Method in brief: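 Stalled E. coli RNA polymerase transcribed the designs on Illumina sequencing-chip clusters. SNAP-549-labelled MS2 coat protein was titrated from 0.7 or 1.5 nM, doubling to 3 µM, without and then with constant ligand, in 100 mM Tris-HCl pH 7.5, 80 mM KCl, 4 mM MgCl2, BSA, DTT, yeast tRNA and Tween-20. Per-cluster binding curves were fitted to green signal normalised to red-channel RNA signal and control-cluster median Fmax. The apparent Kd is the median of the filtered fits.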

[1] = designed as: OFF switch for flavin mononucleotide, no ligand
[2] = ligand present: flavin mononucleotide, designed as: OFF switch for flavin mononucleotide
[3] = designed as: ON switch for flavin mononucleotide, no ligand
[4] = ligand present: flavin mononucleotide, designed as: ON switch for flavin mononucleotide

Sequence	apparent Kd [1] [nM]	apparent Kd [2] [nM]	apparent Kd [3] [nM]	apparent Kd [4] [nM]
UGCUGUGUCAGAGGAUAUACUACUAUAAUCCAUUGCAAAUAGCGAUGGACAUGAGGAUCACCCAUGUAGAAGGCUGUCACAGCA	46.6	178		
CCUCCACAUGAGGAUCACCCAUGUCAGGAUAUCGUGUGUUUUUUUUCGGCCGCGCGUGCGAGAAGGGACGUCUU	19.5	19.8		
GCGCAAAGAUUAUUAUGAAUAAACAUGAGGAUCACCCAUGUAUAGGAUAUCGACUCGAAUAGAGUCGAGAAGGAUACAUAGCGC	22.5	97.1		
AUAACUGUACGAGGAUAUCCAAGGGCAGCCCUAGGAGAAGGCGUACAUGAGGAUCACCCAUGUACUAUAUGGAGUUCGCUCGUG	30.7	88.4		
CGUCCUUAGUGAGGAUAUCAGAAAAUACGGAAAUGAGAAGGCACAUGAGGAUCACCCAUGUAAAUAACGGCCGGUCUUGGCAGC	7.96	21.6		
GGUGGCGACGAGAAGGUUCACACAUGAGGAUCACCCAUGUAUGACAUGAGGAUCACCCAUGUAAGGGAGGAUAUUGGAUUUACC	92.8	91.4		
GCGUUACAUGAGGAUCACCCAUGUGAGGAUAUGGUUCGGUACUGUCCUGUCGCGUACUCCAGAAGGCACGGGUG	200	115		
AUAUAGGCCCAGAAGGUGCCAGCGAGAGCUGCACAUGAGGAUCACCCAUGUUGUCGGUGACGACGCAAGGAUAUGGGCCUAUAU			24.8	7.13
AAGAUGCCUCCUGCUGGUGGGAGACAUGAGGAUCACCCAUGUCAGGAUAUCGGUUAAAGAGGACACGAGAAGGGACAGGAGUAC	8.19	9.23		
UUGGGUUUGCGAGGAUAUCGUUUGUGAUUUGAUCGAGAAGGCGCUAUUUAAAUUAUUUUAACAUUACAUGAGGAUCACCCAUGU			19.1	17.2
GUGCCUUGGGAGAAGGCCGUAUGCAAAGCAUACGGAGGAUAUUCAUACCGGAAACGGACAUGAGGAUCACCCAUGUGGCACAAA			1360	46.1
GGUACCAUCACAGGAUAUGCUUUUCUUUGGGAAGCAGAAGGGUGUAACAUGAGGAUCACCCAUGUGGUGCCAGGGCGUUAGCCC			188	16.8
AUCAGCUCGUCAGGAUAUACGUCACUUCGUCAGCAGUGUGGUAAGAUCACAUGAGGAUCACCCAUGUAGAAGGGACGAGCUGAU	85.7	310		
UUCAGCUUGACAGGAUAUACAUCACUGCGAAAGCAGUGUAUCUUAAUAACAUGAGGAUCACCCAUGUAGAAGGGUCGAGCUGAA	18.4	32.7		
CGACCACAUGAGGAUCACCCAUGUAAGGAUAUAUUGAAUGAGCCGGCGGCAGUAAAAGAUAGAAGGUGCGUGUA	23.1	22		
GUUAUAAAGGUAGGAUAUUGUAUUAUAAUUAAAUAAGAAGGAUCUCACAUGAGGAUCACCCAUGUAAGAGGAUCACCCAUGUAU	9.63	8.14		
UGUUUUCAUGUAGGAUAUGCUUGUCGUAGAUACGCAGAAGGACAUGAGGAUCACCCAUGUUAAAGCGUCAGAGUAUAGAUUCUU	17.9	45.6		
GCUUCGGCAGGAUAUACAUGAGGAUCACCCAUGUUGAAGUUGAAGAUCUUCGGCUUCGGUAGAAGGGUUGAAGU	38	32.1		
GAGAUACAUGAGGAUCACCCAUGUGAGGAUAUCGGUUGGAGGAGGUGGAGGUUGAGUACGAGAAGGCACGGAUC	25	28.3		
CUUUUGUGAGGAUAUUAGUAGUAAAUUAAUAAAAUUACUACUGAGAAGGCACAUGAGGAUCACCCAUGUUCCUC	30.8	190		
GCAUGUGUGUAAGGAUAUGCAUCACUGAGAAAUUUAGUGAGGAAGAUCACAUGAGGAUCACCCAUGUAGAAGGUACACACGUGG	9.3	54.5		
GUCAGCUCGUGAGGAUAUACAACACUGCUUCGGCAGUGUAUUAAGAUGACAUGAGGAUCACCCAUGUAGAAGGCACGAGCUGAU	5.78	21		
AGCAUGUGAGGAUAUGCGGACUCCGGUAAAUCUGAAGUCCAGUAGAAGGCACAUGAGGAUCACCCAUGUGAGAU	43	110		
CUUUUGUGAGGAUAUCAGUAGUAAUAAUAUAAAAUUACUACUGAGAAGGCACAUGAGGAUCACCCAUGUUCCUC	37.2	185		
GGGUACAUCGGAGGAUAUCAUGUAAUUACAUGAGGAUCACCCAUGUCGAUGGAGACAUCGGAGAUUGAGAAGGCCGAUGUACCG			316	12.4
UAUGGUUAAGUCAGGAUAUACGUGCAGUUAUCUGAGUAGAAGGGACAUGAGGAUCACCCAUGUAUGGUAGUGUU	75.3	86.4		
AUGUUACAUGAGGAUCACCCAUGUGAGGAUAUGUGUACCGGUAAAAAAGUGUUUGGCCACAGAAGGCAUUUGGA	28.7	26.9		
ACAUGAGGAUCACCCAUGUAUACAUAGGAUAUUGGUGAUCAGGCAUGUUUUACAGGAUAUGUCUGCGAGAAGGAUGCACGUUGC			810	452

Sequence	apparent Kd [1] [nM]	apparent Kd [2] [nM]	apparent Kd [3] [nM]	apparent Kd [4] [nM]
UUUUCUUUUGUGAGGAUAUACUUGUUUUUUUUUUUGUAGAAGGCACAUGAGGAUCACCCAUGUACUCUUUCCUG	19.7	22.6		
AUAAUGGUAGGAUAUACAUGGAUAUACAUUCAUGUGGACCUACAUGAGGAUCACCCAUGUAGAAGGACCAUGAA	33.9	28.6		
CGGGCGGGAGGAUAUGCGUGGAUUGUUCUCGUAUGGUGUCUACAUGAGGAUCACCCAUGUAGAAGGCUUGUUUG	14.1	16.7		
UAUUAGUGAGGAUAUGAGUCGUAGAACAAUAGUACUACGUCUCAGAAGGCACAUGAGGAUCACCCAUGUUCCUU	13.6	44.9		
UUAAAUCAUGUAGGAUAUGCAUGGCGAAGCUACGCAGAAGGACAUGAGGAUCACCCAUGUUAUACCUACCCAGUUCGGUGGGAA	81	241		
GUGCCUUGGGAGAAGGUUAUAUGCAAAGCAUUUAAAGGAUAUUCAUACCGGAAACGGACAUGAGGAUCACCCAUGUGGCACAAA			1280	128
GGUACCAUCGCAGGAUAUGCUAGGGUUUCCUUAGCAGAAGGGUGAUAACAUGAGGAUCACCCAUGUGGUACCGGGCGUGAGCCC			95	1160
AUUAUUAAGUUAGGAUAUAGUAAAAUAAUUUAAUUAGAAGGAGCUCACAUGAGGAUCACCCAUGUAAGAGGAUCACCCAUGUAU	22.3	16.5		
UUUGUAUAGGUAGGAUAUACUUUCAAUUUUUUUUUCCUUACAUGAGGAUCACCCAUGUUUACAUUGUAGAAGGACCUCAUUGUU	250	326		
CCGGAAAUACAGGAUAUAGGAGUCGAUAGACUCCUAGAAGGGUAUACAUGAGGAUCACCCAUGUUCCUUACCGG	45.9	50.1		
AUAAUGAGUCAAGGAUAUCCGAGCUGAAUGCUUGGAGAAGGUGACAUGAGGAUCACCCAUGUCUCUCCGAGCAUGGUAUUCUCA	28.4	26.6		
AUGUUACAUGAGGAUCACCCAUGUGAGGAUAUGUGUACCCGUAAAAAAGUGUCGGGCCACAGAAGGCAUUUGGA	47.3	75		
UGUGUGAGACAGGAUAUGCUGGUUGUGUGGCGGGUAGAAGGGUCUACAUGAGGAUCACCCAUGUGGCCGGUUGG	22	22.8		
GGAGGACGAAACAUGAGGAUCACCCAUGUGUUAUAAUUAAUAUAGGAUAUGUUUAUACUUUUUGGGCAGAAGGAUGAUAAUGCU			21.9	16.9
UAUUAUGUCAGAGGAUAUAUAAAUAAAUUUAUAACAUGAGGAUCACCCAUGUACUUUAGUGUGAGGUAGAAGGUUGAUAAGAUA			37.2	22.6
CAGCGCUGUCGAGAGGAUAUGCGGUGAUGGACAUGAGGAUCACCCAUGUUAGCGAUAGCAUUACGGUAGAAGGCUCUACAGCUGC			239	14.2
AAAAAACAUGAGGAUCACCCAUGUCAGGAUAUUCGAAAAAAAAAAAAAAAAAAAAAAAGGAGAAGGGACGAAAA	60.1	50		
GCGAUUGCGUAGAAGGUACAAUAUAAUACAUUGUAAGGAUAUACUUACAUGAGGAUCACCCAUGUUAAUGGAAUUUGCAAUCGC			18.2	11.9
CAGCCCUGAGGAUAUCCCUACUUGUACAUGAGGAUCACCCAUGUUCUCCUCUGGGCUUCGGGAGAAGGCAGGUCUC	14.6	16.8		
GUGGUCAGACAUGAGGAUCACCCAUGUGGAAUAAAUAAGGAGAAGGAUAUUGAAUAUAGGAUAUACAAGAAGGUCUGGUUGGUG			84.9	87
ACCUCACAUGAGGAUCACCCAUGUCAGGAUAUCUUUUAAAACAGCAAUCCUGUCGCUGAGAGAAGGGACAUUAA	27.6	35.6		
UGAUAGGACAGAGGAUAUACCGAUAGGAUCUACUAUCGAAGAAUCCUCACAUGAGGAUCACCCAUGUAGAAGGCUGUCCUAUCU	41.6	678		
CGCUAGGAUGGGUCUAAUGGACCACAGGAUAUGCUUGUACAUGAGGAUCACCCAUGUAAUAUUGUGCAGAAGGGUGGAUUCGCG			76	10.9
CUGUUACAUGAGGAUCACCCAUGUGAGGAUAUGGUUCGGUACUGUCCUGUCGCGUACUCCAGAAGGCACGUGUC	29.4	29.9		
UGUUCUAUGUAGAAGGCCCAUAUCUGUACUUAGGGAGGAUAUACAUGAGGAUCACCCAUGUGUAGAGCUGGUGGACUGGACAGC	20.9	32.5		
AUCAGCUCGUCAGGAUAUACGUCACUGCGUCAGCAGUGUGGUAAGAUCACAUGAGGAUCACCCAUGUAGAAGGGACGUGCUGAU	13.3	314		
AUUAAACAUGAGGAUCACCCAUGUAAUAAUAUGGGAGGAUAUGCGAAUUUAAUUAUUUAAGCAGAAGGCCUAAUUA			63	19.2
